The target in one assay is NF-κB p65 (Homo sapiens, UniProt Q04206). As to the kind of experiment: Enzyme-based ELISA NF-κB p65 assay. It is filed as biochemical.
For the next assay, the target named is T1, NF-κB p50 (Homo sapiens, UniProt P19838).
T1 sequence (P19838 1-433 limits assumed): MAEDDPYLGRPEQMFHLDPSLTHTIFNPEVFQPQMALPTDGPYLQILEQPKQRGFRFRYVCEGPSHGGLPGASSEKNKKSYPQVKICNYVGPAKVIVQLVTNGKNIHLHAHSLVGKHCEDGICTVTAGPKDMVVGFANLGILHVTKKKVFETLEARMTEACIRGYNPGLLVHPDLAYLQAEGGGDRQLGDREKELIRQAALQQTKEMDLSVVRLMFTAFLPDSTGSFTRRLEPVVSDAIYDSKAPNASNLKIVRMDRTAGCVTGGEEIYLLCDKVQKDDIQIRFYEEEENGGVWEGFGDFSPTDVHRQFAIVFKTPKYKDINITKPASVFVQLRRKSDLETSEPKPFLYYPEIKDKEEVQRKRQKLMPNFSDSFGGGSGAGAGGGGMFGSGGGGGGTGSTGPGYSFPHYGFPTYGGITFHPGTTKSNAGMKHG
The experiment in a line: Enzyme-based ELISA NF-κB p50 assay. It is filed as biochemical.

For the next assay, the system named is P388 leukemia cells. To be noted: cited from earlier work.
Assay [1] relates to HT-29 human colon cancer cells. As to the kind of experiment: Cytotoxicity assay against HT-29 cells. The assay is classed as cell-based. The note with it: for cytotoxicity ED50: HT-29 cells, three days incubation, SRB; for IC50: Homo sapiens, HT-29, 72 h, read-out: cytotoxicity ED50. Summed up:
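Trypsinized HT-29 cells seeded in 96-well plates with test compound in DMSO; DMSO-only wells as negative control, paclitaxel as positive control. Incubated 3 days at 37 °C, 5% CO2. Cells fixed, held 30 min at room temperature, water-washed, air-dried overnight, then stained with sulforhodamine B. Dye released in tris-base buffer, absorbance read at 515 nm. Cytotoxicity calculated against negative control, reported as ED50 (μM).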

The next assay relates to 9KB. The note with it: 9KB in vitro test system; cited from earlier work.
The subject of the next assay is 9PS. The note with it: 9PS in vitro test system; cited from earlier work.

This is an account of results in paper PMC2878397 (Journal of natural products, 2010).

Where two headings read alike, the source gives them in different places.

Chain of NF-κB p65 (Q04206 whole entry, one chain of several): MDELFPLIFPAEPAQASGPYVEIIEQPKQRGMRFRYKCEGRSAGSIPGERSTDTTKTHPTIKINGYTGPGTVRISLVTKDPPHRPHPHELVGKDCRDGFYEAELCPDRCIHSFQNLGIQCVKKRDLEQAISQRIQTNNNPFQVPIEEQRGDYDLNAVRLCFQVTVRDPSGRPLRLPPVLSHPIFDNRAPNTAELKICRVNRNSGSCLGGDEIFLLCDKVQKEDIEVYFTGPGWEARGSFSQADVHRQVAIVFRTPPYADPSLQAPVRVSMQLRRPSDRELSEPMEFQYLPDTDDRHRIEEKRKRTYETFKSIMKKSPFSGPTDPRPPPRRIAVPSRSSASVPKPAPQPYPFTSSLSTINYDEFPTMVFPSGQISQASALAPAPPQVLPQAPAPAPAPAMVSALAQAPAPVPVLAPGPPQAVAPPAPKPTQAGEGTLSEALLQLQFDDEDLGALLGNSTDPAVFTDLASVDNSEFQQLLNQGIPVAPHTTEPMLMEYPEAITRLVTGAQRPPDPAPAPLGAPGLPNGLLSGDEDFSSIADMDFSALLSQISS

As for `CC(C)=CCc1c(O)c(CC=C(C)C)c2oc3c(c(=O)c2c1O)C(C=C(C)C)Oc1cc(O)c(O)cc1-3` (stereo not shown) [Compound 4, 2,3,8,10-tetrahydroxy-6-(2-methylpropenyl)-9,11-bis(3-methyl-2-butenyl)-6H[1]benzopyrano[4,3-b]benzopyran-7-one], the IC50 at NF-κB p65 and against NF-κB p50 was more than 10 µM throughout.

Regarding `CC(C)=CCc1c(-c2cc(O)c(O)cc2O)oc2c3c(cc(O)c2c1=O)OC(C)(C)C=C3` [artonin E], the “cytotoxicity ED50” value in the assay with P388 leukemia cells was 0.06 µg/mL.

For `CC1(C)C=Cc2c(cc(O)c3c(=O)c4c(oc23)-c2c(O)cc(O)c3c2C(C4)C(C)(C)O3)O1` (stereo not shown) [Compound 8, cycloartobiloxanthone], the IC50 against NF-κB p65 and against NF-κB p50 was more than 10 µM each time.

Regarding `C=C(C)[C@H]1Cc2c(oc3c4c(cc(O)c3c2=O)OC(C)(C)C=C4)-c2c(O)cc(O)c(O)c21` [Compound 7, artobiloxanthone], the values for the IC50 at NF-κB p65 and against NF-κB p50 were 2.3 µM and 3.7 µM, respectively. Besides, the “cytotoxicity ED50” value in assay [1] was more than 10 µM.

`C=C(C)c1cc2c(=O)c3c(O)c(CC=C(C)C)c(O)cc3oc2c2c1C(=O)C(O)=C(CC=C(C)C)C2=O` [Compound 3, 4,8,10-trihydroxy-5-isopropenyl-2,9-bis(3-methyl-2-butenyl)-7-benzo[c]xanthen-2,4,7-trione]: in assay [1], the “cytotoxicity ED50” value was more than 10 µM.

“3-hydroxy-4,3′,5′-trimethoxy-trans-stilbene [Compound 9]”: the IC50 on NF-κB p65 (read-out: NF-κB p65 inhibition IC50, HeLa nuclear extract, ELISA) is more than 10 µM; on NF-κB p50 (read-out: NF-κB p50 inhibition IC50, HeLa nuclear extract, ELISA), more than 10 µM. Also, the “cytotoxicity ED50” value in the assay on 9KB was 0.01 µg/mL; in the assay with 9PS it was 0.1 µg/mL; in assay [1], 8.7 µM.

For `C=C(C)[C@H]1Cc2c(oc3c(CC=C(C)C)c(O)c(CC=C(C)C)c(O)c3c2=O)-c2c(O)cc(O)c(O)c21` [Compound 1, (5R)-5,6-dihydro-1,3,4,8,10-pentahydroxy-5-isopropenyl-9,11-bis(3-methyl-2-butenyl)-7H-benzo[c]xanthen-7-one], the figures for the IC50 at NF-κB p65 and against NF-κB p50 were more than 10 µM and 2 µM, respectively.

`CC1(C)C=Cc2cc3c(cc2O1)Oc1cc(O)ccc1C(O)=C3` [Compound 5, 2,2-dimethyl-2H-benzo{6,7-oxepino[3,2-g]}chromene-7,10-diol]: the IC50 on NF-κB p65 is more than 10 µM; in assay [1], 10.7 µM; on NF-κB p50, more than 10 µM.

In the case of `COc1cc(O)c2c(=O)c3cc4c5c(c(O)cc(O)c5c3oc2c1)OC4(C)C` [artonin K], in assay [1], the IC50 was more than 10 µM.

Turning to `C=C(C)[C@H]1Cc2c(oc3cc(O)c(CC=C(C)C)c(O)c3c2=O)C2=C1C(=O)C(O)=C(CC=C(C)C)C2=O` [Compound 6, artonin O], the IC50 on NF-κB p65 and on NF-κB p50 was more than 10 µM throughout.
